# Compound activity: PubChem BioAssay, several laboratories
# DTT redox prof = compounds producing H2O2 with reducing agent – biochemical, NIH compound library profiling, artefact control for MLSCN library redox annotation, primary screen; DTT-dependent redox cycling H2O2, phenol red/HRP absorbance; 100% = 100 µM peroxide control, 0% = buffer; actives 0.03% (n = 200,000); activation, % at 10 µM;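 active = activation of at least 50% relative to the plate's high and low controls in the primary single-dose screen; inactive = activation below 50%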;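 also: compound incubated with DTT at 0.8 mM final as the reducing agent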
# L major viab = Leishmania major promastigote growth inhibition, primary screen; AID 1063, 2008; Leishmania major promastigotes, resazurin fluorescence viability; inhibition, % at 10 µM; actives 9% (n = 200,000);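 also: promastigotes grown with compound for 44 hours at 28 °C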
# Diaphorase act = compounds boosting diaphorase resazurin reduction – biochemical, uHTS, resorufin fluorescence, counter-screen for diaphorase-coupled primary assays, primary screen; activation factor at 20 µM; Diaphorase/resazurin coupled assay, 16 min; stronger effect = higher value; 1 = vehicle wells, 0 = NADH-free wells; actives 0.005% (n = 190,000);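 active = diaphorase activity raised at least twofold by the compound at 20 µM; inactive = activation factor below 2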
#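 Material: Purified diaphorase enzyme from Clostridium kluyveri | Buffer or medium: 50 mM HEPES pH 7.4 with 4.542 mM MgCl2, 0.005% Tween 20 | Times: 16 min enzyme reaction, ambient temperature | Signal: Red resorufin fluorescence at 544/590 nm excitation/emission | Measure: Increased resorufin signal from activators or reducing compounds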
# PfGluPho inh = PfG6PD enzyme inhibitors, primary screen, biochemical, fluorescence intensity, uHTS | actives 0.78% (n = 350,000) | inhibition, % at 20 µM | PfGluPho enzyme, NADPH resazurin-diaphorase fluorescence;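 active = inhibition reaching at least a set limit at 20 µM in the primary screen, cut at about 59% in these data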;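 also: 0% = DMSO wells with substrate and 100% = DMSO wells lacking glucose-6-phosphate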
# G6PDH CS = L. mesenteroides G6PDH inhibitors, counter-screen for G6PDH-coupled screening assays, biochemical, Leuconostoc mesenteroides enzyme | AID 1020, 2008 | glucose-6-phosphate dehydrogenase [Leuconostoc mesenteroides] | actives 0.12% (n = 200,000) | Purified L. mesenteroides G6PDH, diaphorase/resazurin coupled fluorescence, 45 min | inhibition, % at 5 µM
# Diaphorase inh = diaphorase inhibitors and chemical oxidizers, primary screen, counter-screen for diaphorase-coupled primary assays, biochemical, uHTS, resorufin fluorescence; actives 0.69% (n = 190,000); diaphorase resazurin-to-resorufin fluorescence, NADH, 16 min; bacterial (C. kluyveri) enzyme, not human; inhibition, % at 20 µM;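 active = primary screen inhibition at 20 µM above a set limit, cut at about 50% in these data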;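 also: plate controls were DMSO with full reaction for no effect and wells lacking NADH for full effect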
#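 controls = No-NADH positive control and DMSO neutral control | system = Clostridium kluyveri diaphorase enzyme | timing = reaction incubation of 16 min at room temperature | signal = resorufin fluorescence 544/590 nm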
# The depositor's hits bear a star; . = no result given. The sample as a whole holds a higher share of hits than the screen did. Rule as the data show it, unless noted: active = inhibition above about 50%; inactive = the rest.
SMILES,DTT redox prof,L major viab,Diaphorase act,PfGluPho inh,G6PDH CS,Diaphorase inh
COCCOc1ccc(C(F)(F)F)cc1NC(=O)COC(=O)c1ccc(N2CCCC2=O)cc1,.,.,.,13.1,.,.
COc1cccc(C(=O)NNC2OC(CO)C(O)C2O)c1 (centres undefined),-1.1,-4.4,1,-2.1,11.6,0.0
NS(=O)(=O)c1cccc(NC(=O)COC(=O)/C=C/c2nc3ccccc3s2)c1,.,.,.,9.4,.,.
COc1cc(C(=O)Nc2nc(-c3ccc(F)cc3)cs2)ccc1OCC(=O)N1CCOCC1,0.0,96.1*,0.9,12.8,2.2,11.3
Cc1cccc(C(=O)Oc2ccccc2/C=N/Nc2ccc([N+](=O)[O-])cc2)c1,1.3,98.1*,0.9,2.9,-20.5,5.4
CCOc1cccc(C(=O)NC(=S)NCc2cccnc2)c1,-0.9,-4.7,0.8,-2.2,6.5,16.6
COCCCNCCCCOc1cccc(Br)c1,0.1,99.3*,0.9,0.6,3.6,14.4
CN(Cc1ccccc1)C(=S)NC(=O)c1cccs1,.,.,.,-1.9,.,.
Cc1c(Cl)cccc1NC(CC(=O)c1ccccc1)C(=O)O (centres undefined),3.3,67.5*,1,12.0,1.0,-0.1
Cc1sc2nc(SCC(=O)N3CCOCC3)[nH]c(=O)c2c1-c1ccccc1,.,.,.,-14.2,.,.
O=C(CNc1ccc2ccccc2c1)N/N=C/c1ccc([N+](=O)[O-])o1,0.4,100.0*,0.8,23.7,18.1,22.4
CCN(CC)CCCNC(=O)c1ccc2c(Cl)c3c(nc2c1)CCCC3,-0.3,82.7*,1,-7.1,1.8,-1.7
CC(=O)N1N=C(N)SC1(C)C,0.1,-4.0,0.9,-6.8,0.4,7.6
O=C(CSc1cccc[n+]1[O-])CSc1cccc[n+]1[O-],0.6,99.3*,0.9,-8.1,-0.7,10.7
COc1ccccc1NS(=O)(=O)c1ccc(NC(=O)Cc2cccs2)cc1,0.1,2.3,0.8,-10.2,7.2,16.7
Cc1ccc(NC(=O)CN2C(=O)CSc3ccc(S(=O)(=O)N4CCCCC4)cc32)cc1,.,.,.,-2.1,.,.
O=C(N/N=C/c1ccc2c(c1)OCO2)c1ccc2ccccc2n1,-1.8,77.9*,0.9,-0.1,7.0,9.2
O=C(Nc1ccc2c(c1)CN(Cc1ccc(CO)o1)CC2)c1ccc(C(F)(F)F)cc1,.,.,.,10.5,.,.
Cc1cn(-c2cc(C(=O)Nc3ccc(C)c(NC(=O)C(=O)c4c[nH]c5ccccc45)c3)cc(C(F)(F)F)c2)cn1,.,.,.,-29.8,.,.
COc1ccc(NC(=O)C(Sc2nnc(-c3ccncc3)n2-c2ccccc2C)c2ccccc2)cc1Cl (centres undefined),0.1,99.2*,0.7,16.4,-27.0,28.2
O=C(Nc1ccc(C(F)(F)F)cc1[N+](=O)[O-])O[C@H]1[C@H](Cc2ccccc2)NS(=O)(=O)[C@H]2C[C@@H]3C=C[C@]12O3,.,.,.,6.7,.,.
Cc1cccc(/C=C2/S/C(=N/N=C3\CC4CCC3(C)C4(C)C)NC2=O)c1 (centres undefined),-3.1,3.8,0.7,-16.1,-2.2,27.5
Cc1ccc(C(=O)Nc2ccc(C)c(S(=O)(=O)Nc3ccccc3Cl)c2)s1,-0.7,84.2*,0.8,-25.6,15.8,24.4
COc1ccc(C(C(=O)NC2CCCCC2)N(C(=O)CCCC(=O)Nc2ccccn2)c2ccc3c(c2)OCCO3)cc1 (centres undefined),1.9,-7.4,0.9,-7.9,3.8,12.3
Cn1cc(C(=O)N/N=C/C(Br)=C/c2ccccc2)ccc1=O,0.5,62.0*,1,9.5,-13.9,0.0
SMILES,DTT redox prof,L major viab,Diaphorase act,PfGluPho inh,G6PDH CS,Diaphorase inh
Cc1nn(-c2ccccc2)c(/N=C/c2ccc(O)cc2)c1-c1ccccc1,0.6,52.4*,0.9,-24.9,-15.2,9.7
CC1CN(CCOc2ccc(Cl)c(Cl)c2)CC(C)O1 (centres undefined),.,.,.,10.9,.,.
Cn1cccc1/C=N/NC(=O)CNc1ccc2ccccc2c1,.,.,.,36.0,.,.
Cc1ccccc1OCCNc1cc(N2CCNCC2)ccc1[N+](=O)[O-],0.0,100.3*,1.4,.,9.3,-35.5
COc1ccc(CCN(C(=O)c2cccc(F)c2)C2CC(=O)N(c3ccccc3)C2=O)cc1 (centres undefined),0.5,-2.1,0.9,12.8,-3.2,11.6
CCOC(=O)c1c(C)n(-c2ccccc2)c2ccc(O)cc12,1.1,-3.6,.,8.2,12.0,.
COc1ccc(-c2nc(NC(=O)c3ccc(OCC(=O)Nc4ccc(F)cc4)c(OC)c3)sc2C)cc1,0.6,69.0*,0.9,2.1,-0.3,7.8
CCOC(=O)c1c(/N=C/N(C)C)sc(/C=N/Nc2ccccc2)c1-c1ccc(Cl)cc1,5.3,93.7*,0.8,10.4,0.3,19.9
CS(=O)(=O)Nc1ccccc1C(=O)NCCSc1ccc(Cl)cc1,.,.,.,-18.6,.,.
O=C(/C=C/c1ccccc1)NCCN1CCOCC1,-0.2,63.2*,0.9,-2.4,10.7,5.2
Cc1nn2c(nc(N3CCCCC3)c3ccccc32)c1C=O,-0.4,53.2*,0.7,-1.3,7.9,32.8
CC(C)(CNc1ccc(S(=O)(=O)C(F)(F)F)cc1[N+](=O)[O-])N1CCOCC1,.,.,.,9.6,.,.
COc1ccc(CCNC(=O)c2ccccc2N(C)S(=O)(=O)c2ccccc2)cc1,0.2,80.3*,1,-13.0,-0.8,-3.0
COc1ccccc1CCC(=O)Nc1ccc(S(=O)(=O)Nc2ncccn2)cc1,.,.,.,-1.2,.,.
CCO[C@@H]1OC(C(=O)N2CCN(Cc3ccc4c(c3)OCO4)CC2)=C[C@H](C2CC2)[C@H]1CCCO,-0.1,8.7,1.1,12.5,4.8,-8.2
O=C(Nc1nnc(-c2ccc3c(c2)OCCO3)o1)C1CCCCC1,0.5,72.4*,0.9,-4.2,-3.7,5.2
CC1CCN(C2(O)C(=O)Nc3ccc(Br)cc32)CC1 (centres undefined),-0.9,1.3,1,18.3,2.9,4.9
